Laboratory results published in ChEMBL document CHEMBL1255354, “Methicillin-resistant Staphylococcus saprophyticus isolates carrying staphylococcal cassette chromosome mec have emerged in urogenital tract infections” (2008).
Converted amounts (≈) assume the structure as drawn.

Columns and labels:
[1] = tested on: Staphylococcus saprophyticus; assay: Antibacterial activity against methicillin-resistant mecA-positive Staphylococcus saprophyticus isolate TSU67 isolated from genitourinary tracts of acute cystitis patient after 24 hrs at 35 degC by agar dilution method; format: functional; conditions: isolate TSU67, Urine
Procedure, shortened: (§1)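 MICs by agar dilution per CLSI M7-A6 on Mueller-Hinton agar, plates incubated 35°C for 24 h. Isolates identified as S. saprophyticus by Gram stain, catalase, coagulase, DNase, egg yolk mannitol salt agar growth, novobiocin susceptibility and ID 32 API Staph; mecA detected by dot-blot hybridization.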

[2] = tested on: Staphylococcus saprophyticus; assay: Antibacterial activity against methicillin-resistant mecA-positive Staphylococcus saprophyticus isolate TSU47 isolated from genitourinary tracts of acute cystitis patient after 24 hrs at 35 degC by agar dilution method; format: functional; conditions: isolate TSU47, Urine; procedure, shortened: as §1
[3] = tested on: Staphylococcus saprophyticus; assay: Antibacterial activity against methicillin-resistant mecA-positive Staphylococcus saprophyticus isolates isolated from genitourinary tracts of acute cystitis patient after 24 hrs at 35 degC by agar dilution method; format: functional; conditions: Urine; procedure, shortened: as §1
[4] = tested on: Staphylococcus saprophyticus; assay: Antibacterial activity against methicillin-resistant mecA-positive Staphylococcus saprophyticus isolate TSU33 after 24 hrs at 35 degC by agar dilution method; conditions: isolate TSU33, 24 h
[5] = tested on: Staphylococcus saprophyticus; assay: Antibacterial activity against methicillin-resistant mecA-positive Staphylococcus saprophyticus isolate TSU57 isolated from genitourinary tracts of acute cystitis patient after 24 hrs at 35 degC by agar dilution method; format: functional; conditions: isolate TSU57, Urine; procedure, shortened: as §1
[6] = tested on: Staphylococcus saprophyticus; assay: Antibacterial activity against methicillin-resistant mecA-positive Staphylococcus saprophyticus isolate TSU28 isolated from genitourinary tracts of acute cystitis patient after 24 hrs at 35 degC by agar dilution method; format: functional; conditions: isolate TSU28, Urine; procedure, shortened: as §1
[7] = tested on: Staphylococcus saprophyticus; assay: Antibacterial activity against methicillin-resistant mecA-positive Staphylococcus saprophyticus isolate TSU90 isolated from genitourinary tracts of acute cystitis patient after 24 hrs at 35 degC by agar dilution method; format: functional; conditions: isolate TSU90, Urine; procedure, shortened: as §1
[8] = tested on: Staphylococcus saprophyticus; assay: Antibacterial activity against methicillin-resistant mecA-positive Staphylococcus saprophyticus isolate TSU18 isolated from genitourinary tracts of acute cystitis patient after 24 hrs at 35 degC by agar dilution method; format: functional; conditions: isolate TSU18, Urine; procedure, shortened: as §1
[9] = tested on: Staphylococcus saprophyticus; assay: Antibacterial activity against methicillin-resistant mecA-positive Staphylococcus saprophyticus isolate TSU69 isolated from genitourinary tracts of acute cystitis patient after 24 hrs at 35 degC by agar dilution method; format: functional; conditions: isolate TSU69, Urine; procedure, shortened: as §1

SMILES	MIC [1] [µg/mL]	MIC [2] [µg/mL]	MIC50 [3] [µg/mL]	MIC90 [3] [µg/mL]	MIC [4] [µg/mL]	MIC [5] [µg/mL]	MIC [6] [µg/mL]	MIC [7] [µg/mL]	MIC [8] [µg/mL]	MIC [9] [µg/mL]
C[C@@H]1O[C@@H]1P(=O)(O)O [FOSFOMYCIN]	256 (≈ 1850 µM)	128 (≈ 927 µM)	128 (≈ 927 µM)	≥ 512	128 (≈ 927 µM)	128 (≈ 927 µM)	≥ 512	≥ 512	64 (≈ 464 µM)	≥ 512
Cc1nnc(SCC2=C(C(=O)O)N3C(=O)[C@@H](NC(=O)Cn4cnnn4)[C@H]3SC2)s1 [CEFAZOLIN]	128 (≈ 282 µM)	4 (≈ 8.8 µM)	1 (≈ 2.2 µM)	2 (≈ 4.4 µM)	1 (≈ 2.2 µM)	16 (≈ 35.2 µM)	32 (≈ 70.4 µM)	64 (≈ 141 µM)	16 (≈ 35.2 µM)	128 (≈ 282 µM)
CC1COc2c(N3CCN(C)CC3)c(F)cc3c(=O)c(C(=O)O)cn1c23 (stereo unspecified) [OFLOXACIN]	1 (≈ 2.77 µM)	–	–	1 (≈ 2.77 µM)	–	–	–	–	–	1 (≈ 2.77 µM)
Cc1onc(-c2ccccc2)c1C(=O)N[C@@H]1C(=O)N2[C@@H]1SC(C)(C)[C@@H]2C(=O)O [OXACILLIN]	256 (≈ 638 µM)	64 (≈ 159 µM)	0.5 (≈ 1.25 µM)	1 (≈ 2.49 µM)	128 (≈ 319 µM)	128 (≈ 319 µM)	256 (≈ 638 µM)	128 (≈ 319 µM)	128 (≈ 319 µM)	128 (≈ 319 µM)
NC[C@H]1O[C@H](O[C@H]2[C@H](O)[C@@H](O[C@H]3O[C@H](CO)[C@@H](O)[C@H](N)[C@H]3O)[C@H](N)C[C@@H]2N)[C@H](O)[C@@H](O)[C@@H]1O [KANAMYCIN]	0.25 (≈ 0.516 µM)	0.25 (≈ 0.516 µM)	0.25 (≈ 0.516 µM)	0.5 (≈ 1.03 µM)	0.25 (≈ 0.516 µM)	0.25 (≈ 0.516 µM)	0.25 (≈ 0.516 µM)	0.5 (≈ 1.03 µM)	0.25 (≈ 0.516 µM)	0.5 (≈ 1.03 µM)
CC[C@H]1OC(=O)[C@H](C)[C@@H](O[C@H]2C[C@@](C)(OC)[C@@H](O)[C@H](C)O2)[C@H](C)[C@@H](O[C@@H]2O[C@H](C)C[C@H](N(C)C)[C@H]2O)[C@](C)(OC)C[C@@H](C)C(=O)[C@H](C)[C@@H](O)[C@]1(C)O [CLARITHROMYCIN]	0.125 (≈ 0.167 µM)	16 (≈ 21.4 µM)	≤ 0.06	1 (≈ 1.34 µM)	16 (≈ 21.4 µM)	16 (≈ 21.4 µM)	32 (≈ 42.8 µM)	16 (≈ 21.4 µM)	16 (≈ 21.4 µM)	0.125 (≈ 0.167 µM)
NCC[C@H](O)C(=O)N[C@@H]1C[C@H](N)[C@@H](O[C@H]2O[C@H](CN)CC[C@H]2N)[C@H](O)[C@H]1O[C@H]1O[C@H](CO)[C@@H](O)[C@H](N)[C@H]1O [ARBEKACIN]	≤ 0.06	≤ 0.06	≤ 0.06	≤ 0.06	≤ 0.06	≤ 0.06	≤ 0.06	≤ 0.06	≤ 0.06	≤ 0.06
CC[C@H]1OC(=O)[C@H](C)[C@@H](O[C@H]2C[C@@](C)(OC)[C@@H](O)[C@H](C)O2)[C@H](C)[C@@H](O[C@@H]2O[C@H](C)C[C@H](N(C)C)[C@H]2O)[C@](C)(O)C[C@@H](C)C(=O)[C@H](C)[C@@H](O)[C@]1(C)O [ERYTHROMYCIN]	0.25 (≈ 0.341 µM)	64 (≈ 87.2 µM)	0.125 (≈ 0.17 µM)	2 (≈ 2.73 µM)	64 (≈ 87.2 µM)	64 (≈ 87.2 µM)	128 (≈ 174 µM)	64 (≈ 87.2 µM)	64 (≈ 87.2 µM)	0.25 (≈ 0.341 µM)
C[C@@H](O)[C@H]1C(=O)N2C(C(=O)O)=C(SCCNC=N)C[C@H]12 [IMIPENEM ANHYDROUS]	0.125 (≈ 0.418 µM)	0.125 (≈ 0.418 µM)	≤ 0.06	≤ 0.06	≤ 0.06	0.125 (≈ 0.418 µM)	0.125 (≈ 0.418 µM)	0.125 (≈ 0.418 µM)	≤ 0.06	0.125 (≈ 0.418 µM)
CO[C@@]1(NC(=O)Cc2cccs2)C(=O)N2C(C(=O)O)=C(COC(N)=O)CS[C@@H]21 [CEFOXITIN]	32 (≈ 74.9 µM)	8 (≈ 18.7 µM)	2 (≈ 4.68 µM)	2 (≈ 4.68 µM)	8 (≈ 18.7 µM)	16 (≈ 37.4 µM)	16 (≈ 37.4 µM)	16 (≈ 37.4 µM)	16 (≈ 37.4 µM)	32 (≈ 74.9 µM)
CN[C@H](CC(C)C)C(=O)N[C@H]1C(=O)N[C@@H](CC(N)=O)C(=O)N[C@H]2C(=O)N[C@H]3C(=O)N[C@H](C(=O)N[C@H](C(=O)O)c4cc(O)cc(O)c4-c4cc3ccc4O)[C@H](O)c3ccc(c(Cl)c3)Oc3cc2cc(c3O[C@@H]2O[C@H](CO)[C@@H](O)[C@H](O)[C@H]2O[C@H]2C[C@](C)(N)[C@H](O)[C@H](C)O2)Oc2ccc(cc2Cl)[C@H]1O [VANCOMYCIN]	1 (≈ 0.69 µM)	1 (≈ 0.69 µM)	0.5 (≈ 0.345 µM)	1 (≈ 0.69 µM)	0.5 (≈ 0.345 µM)	0.5 (≈ 0.345 µM)	1 (≈ 0.69 µM)	1 (≈ 0.69 µM)	0.5 (≈ 0.345 µM)	1 (≈ 0.69 µM)
CC1(C)S[C@@H]2[C@H](NC(=O)[C@H](N)c3ccccc3)C(=O)N2[C@H]1C(=O)O [AMPICILLIN]	–	4 (≈ 11.4 µM)	0.25 (≈ 0.715 µM)	1 (≈ 2.86 µM)	–	–	–	–	–	–
